{"source": "ChEMBL document CHEMBL2346629", "about": "“Discovery and characterization of novel allosteric FAK inhibitors” (Eur J Med Chem, 2013)", "key": {"[1]": {"target": "Testis-specific serine/threonine-protein kinase 2 (Homo sapiens) (UniProt Q96PF2)", "assay": "Inhibition of TSSK2 (unknown origin) using [gamma-33P]ATP assessed as residual activity at 3 uM"}, "[2]": {"target": "Serine/threonine-protein kinase VRK1 (Homo sapiens) (UniProt Q99986)", "sequence (Q99986 whole entry)": "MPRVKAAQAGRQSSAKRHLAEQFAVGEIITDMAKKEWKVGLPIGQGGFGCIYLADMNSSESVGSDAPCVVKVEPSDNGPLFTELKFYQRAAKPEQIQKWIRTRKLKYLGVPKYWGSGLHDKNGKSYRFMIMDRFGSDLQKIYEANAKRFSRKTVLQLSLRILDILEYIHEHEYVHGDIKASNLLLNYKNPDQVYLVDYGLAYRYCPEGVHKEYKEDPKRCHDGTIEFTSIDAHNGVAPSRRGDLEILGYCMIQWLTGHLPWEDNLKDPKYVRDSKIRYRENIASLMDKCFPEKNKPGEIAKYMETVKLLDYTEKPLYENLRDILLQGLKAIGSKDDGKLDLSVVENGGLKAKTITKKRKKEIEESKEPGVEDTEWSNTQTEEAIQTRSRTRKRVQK", "assay": "Inhibition of VRK1 (unknown origin) using [gamma-33P]ATP assessed as residual activity at 3 uM"}, "[3]": {"target": "Protein kinase C gamma type (Homo sapiens) (UniProt P05129)", "assay": "Inhibition of PKCgamma (unknown origin) using [gamma-33P]ATP assessed as residual activity at 3 uM"}, "[4]": {"target": "Dual specificity tyrosine-phosphorylation-regulated kinase 3 (Homo sapiens) (UniProt O43781)", "assay": "Inhibition of DYRK3 (unknown origin) using [gamma-33P]ATP assessed as residual activity at 3 uM", "how_it_was_run": "(§1)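 Reaction Biology HotSpot radiometric profiling panel of 288 kinases (261 wild-type, 27 mutant). Kinase activity was read out by incorporation of [γ-33P]ATP.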"}, "[5]": {"target": "Protein kinase C delta type (Homo sapiens) (UniProt Q05655)", "assay": "Inhibition of PKCd (unknown origin) using [gamma-33P]ATP assessed as residual activity at 3 uM"}, "[6]": {"target": "cGMP-dependent protein kinase 2 (Homo sapiens) (UniProt Q13237)", "assay": "Inhibition of PKG2 (unknown origin) using [gamma-33P]ATP assessed as residual activity at 3 uM"}, "[7]": {"target": "Proto-oncogene tyrosine-protein kinase receptor Ret (Homo sapiens) (UniProt P07949)", "assay": "Inhibition of RET (unknown origin) using [gamma-33P]ATP assessed as residual activity at 3 uM"}, "[8]": {"target": "Protein kinase C zeta type (Homo sapiens) (UniProt Q05513)", "assay": "Inhibition of PKCzeta (unknown origin) using [gamma-33P]ATP assessed as residual activity at 3 uM"}, "[9]": {"target": "Rho-associated protein kinase 1 (Homo sapiens) (UniProt Q13464)", "assay": "Inhibition of ROCK1 (unknown origin) using [gamma-33P]ATP assessed as residual activity at 3 uM"}, "[10]": {"target": "Epidermal growth factor receptor (Homo sapiens) (UniProt P00533)", "assay": "Inhibition of EGFR (unknown origin) using [gamma-33P]ATP assessed as residual activity at 3 uM", "how_it_was_run": "as §1"}, "[11]": {"target": "Protein kinase C beta type (Homo sapiens) (UniProt P05771)", "assay": "Inhibition of PKCb1 (unknown origin) using [gamma-33P]ATP assessed as residual activity at 3 uM"}, "[12]": {"target": "Tyrosine-protein kinase JAK3 (Homo sapiens) (UniProt P52333)", "assay": "Inhibition of JAK3 (unknown origin) using [gamma-33P]ATP assessed as residual activity at 3 uM", "how_it_was_run": "(§2)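 Radiometric kinase profiling service covering 288 kinases (261 wild-type, 27 mutant). Inhibition was read as incorporation from [γ-³³P]ATP.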"}, "[13]": {"target": "Serine/threonine-protein kinase DCLK2 (Homo sapiens) (UniProt Q8N568)", "sequence (Q8N568 whole entry)": "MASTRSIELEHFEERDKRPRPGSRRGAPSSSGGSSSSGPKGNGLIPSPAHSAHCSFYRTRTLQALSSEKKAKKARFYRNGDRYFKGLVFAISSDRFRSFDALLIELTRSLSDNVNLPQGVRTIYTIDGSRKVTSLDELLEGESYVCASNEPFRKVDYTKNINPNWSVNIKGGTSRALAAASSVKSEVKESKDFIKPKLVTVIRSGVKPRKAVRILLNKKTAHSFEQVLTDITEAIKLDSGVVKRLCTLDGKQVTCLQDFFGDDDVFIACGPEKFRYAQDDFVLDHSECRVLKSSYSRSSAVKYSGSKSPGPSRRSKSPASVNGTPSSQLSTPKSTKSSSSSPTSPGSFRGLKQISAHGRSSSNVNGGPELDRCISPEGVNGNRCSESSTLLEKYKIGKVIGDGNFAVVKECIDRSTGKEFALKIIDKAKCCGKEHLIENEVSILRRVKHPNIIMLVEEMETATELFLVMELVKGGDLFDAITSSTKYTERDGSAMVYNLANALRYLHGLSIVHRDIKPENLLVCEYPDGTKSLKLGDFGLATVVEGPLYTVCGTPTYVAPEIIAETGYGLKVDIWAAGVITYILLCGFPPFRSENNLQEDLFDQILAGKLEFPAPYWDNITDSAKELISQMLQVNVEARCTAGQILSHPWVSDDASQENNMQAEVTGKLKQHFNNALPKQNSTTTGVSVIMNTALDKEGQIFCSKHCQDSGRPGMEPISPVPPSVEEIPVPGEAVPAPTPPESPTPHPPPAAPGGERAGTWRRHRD", "assay": "Inhibition of DCAMKL2 (unknown origin) using [gamma-33P]ATP assessed as residual activity at 3 uM", "how_it_was_run": "as §1"}, "[14]": {"target": "Misshapen-like kinase 1 (Homo sapiens) (UniProt Q8N4C8)", "assay": "Inhibition of MINK (unknown origin) using [gamma-33P]ATP assessed as residual activity at 3 uM", "how_it_was_run": "(§3)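 Contract radiometric panel screen of 288 kinases (261 wild-type, 27 mutant). Inhibition was read by [gamma-33P]ATP radioactivity incorporation.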"}, "[15]": {"target": "Serine/threonine-protein kinase MARK1 (Homo sapiens) (UniProt Q9P0L2)", "assay": "Inhibition of MARK1 (unknown origin) using [gamma-33P]ATP assessed as residual activity at 3 uM", "how_it_was_run": "as §3"}, "[16]": {"test_system": "Tyrosine-protein kinase ABL1 (Homo sapiens), P00519 [T315I]", "assay": "Inhibition of ABL1 T315I mutant (unknown origin) using [gamma-33P]ATP assessed as residual activity at 3 uM", "how_it_was_run": "(§4)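 Radiometric profiling across 288 kinases (261 wild-type, 27 mutant), run as an outsourced service. Inhibition read out as [gamma-33P]ATP incorporation into substrate.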"}, "[17]": {"target": "Aurora kinase A (Homo sapiens) (UniProt O14965)", "assay": "Inhibition of Aurora A (unknown origin) using [gamma-33P]ATP assessed as residual activity at 3 uM", "how_it_was_run": "as §4"}, "[18]": {"target": "T1, Cyclin-dependent kinase 5/CDK5 activator 1 (Homo sapiens) (UniProt Q00535+Q15078)", "T1 sequence (Q00535 whole entry)": "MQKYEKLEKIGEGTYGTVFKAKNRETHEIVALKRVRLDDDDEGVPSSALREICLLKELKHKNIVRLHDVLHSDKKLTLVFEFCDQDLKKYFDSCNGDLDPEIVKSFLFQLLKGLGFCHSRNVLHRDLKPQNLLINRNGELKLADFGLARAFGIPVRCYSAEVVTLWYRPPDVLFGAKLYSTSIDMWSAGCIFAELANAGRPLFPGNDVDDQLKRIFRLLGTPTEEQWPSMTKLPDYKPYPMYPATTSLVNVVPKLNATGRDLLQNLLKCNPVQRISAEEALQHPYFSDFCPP", "T1 sequence (Q15078 99-307 partner limits assumed)": "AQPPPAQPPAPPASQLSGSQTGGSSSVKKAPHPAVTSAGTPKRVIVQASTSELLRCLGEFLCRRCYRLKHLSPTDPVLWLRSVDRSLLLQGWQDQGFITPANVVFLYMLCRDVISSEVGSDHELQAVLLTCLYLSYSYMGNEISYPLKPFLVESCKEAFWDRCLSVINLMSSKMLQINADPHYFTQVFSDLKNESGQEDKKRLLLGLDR", "assay": "Inhibition of CDK5/p35 (unknown origin) using [gamma-33P]ATP assessed as residual activity at 3 uM", "type": "protein-complex assay", "how_it_was_run": "as §4"}, "[19]": {"target": "Serine/threonine-protein kinase PAK 4 (Homo sapiens) (UniProt O96013)", "sequence (O96013 whole entry, looked up)": "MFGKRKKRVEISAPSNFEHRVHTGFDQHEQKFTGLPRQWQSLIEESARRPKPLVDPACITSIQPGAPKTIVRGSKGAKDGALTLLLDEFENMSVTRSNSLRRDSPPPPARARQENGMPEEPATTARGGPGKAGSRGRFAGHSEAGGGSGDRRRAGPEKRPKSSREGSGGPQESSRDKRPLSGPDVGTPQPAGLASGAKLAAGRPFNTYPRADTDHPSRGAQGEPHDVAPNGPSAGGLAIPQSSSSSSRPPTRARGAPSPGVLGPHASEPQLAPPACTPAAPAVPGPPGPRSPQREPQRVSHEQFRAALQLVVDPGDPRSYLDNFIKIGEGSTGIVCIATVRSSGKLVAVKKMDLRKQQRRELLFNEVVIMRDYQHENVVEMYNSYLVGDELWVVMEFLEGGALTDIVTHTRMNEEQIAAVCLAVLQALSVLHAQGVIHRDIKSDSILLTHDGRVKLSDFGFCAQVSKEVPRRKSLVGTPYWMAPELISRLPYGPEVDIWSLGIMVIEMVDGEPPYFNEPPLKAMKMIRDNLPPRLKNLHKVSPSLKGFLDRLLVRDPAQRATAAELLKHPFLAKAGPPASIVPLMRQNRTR", "assay": "Inhibition of PAK4 (unknown origin) using [gamma-33P]ATP assessed as residual activity at 3 uM"}, "[20]": {"target": "Insulin-like growth factor 1 receptor (Homo sapiens) (UniProt P08069)", "assay": "Inhibition of IGF-1R (unknown origin) using [gamma-33P]ATP assessed as residual activity at 3 uM", "how_it_was_run": "as §2"}, "[21]": {"target": "Vascular endothelial growth factor receptor 3 (Homo sapiens) (UniProt P35916)", "assay": "Inhibition of FLT4 (unknown origin) using [gamma-33P]ATP assessed as residual activity at 3 uM", "how_it_was_run": "as §2"}, "[22]": {"test_system": "Epidermal growth factor receptor (Homo sapiens), P00533 [L861Q]", "assay": "Inhibition of EGFR L861Q mutant(unknown origin) using [gamma-33P]ATP assessed as residual activity at 3 uM", "type": "protein assay", "how_it_was_run": "as §1"}, "[23]": {"target": "Serine/threonine-protein kinase pim-1 (Homo sapiens) (UniProt P11309)", "sequence (P11309 whole entry, looked up)": "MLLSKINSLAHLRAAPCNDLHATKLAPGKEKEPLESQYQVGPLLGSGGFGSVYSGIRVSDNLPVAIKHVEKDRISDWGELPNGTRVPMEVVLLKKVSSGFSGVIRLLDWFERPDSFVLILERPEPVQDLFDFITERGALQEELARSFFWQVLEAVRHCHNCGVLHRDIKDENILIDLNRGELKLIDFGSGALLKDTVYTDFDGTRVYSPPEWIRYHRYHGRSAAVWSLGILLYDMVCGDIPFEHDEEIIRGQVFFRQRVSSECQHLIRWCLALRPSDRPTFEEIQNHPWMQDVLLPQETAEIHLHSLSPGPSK", "assay": "Inhibition of PIM1 (unknown origin) using [gamma-33P]ATP assessed as residual activity at 3 uM"}, "[24]": {"target": "G protein-coupled receptor kinase 6 (Homo sapiens) (UniProt P43250)", "assay": "Inhibition of GRK6 (unknown origin) using [gamma-33P]ATP assessed as residual activity at 3 uM", "how_it_was_run": "as §2"}, "[25]": {"target": "Ribosomal protein S6 kinase alpha-3 (Homo sapiens) (UniProt P51812)", "sequence (P51812 whole entry)": "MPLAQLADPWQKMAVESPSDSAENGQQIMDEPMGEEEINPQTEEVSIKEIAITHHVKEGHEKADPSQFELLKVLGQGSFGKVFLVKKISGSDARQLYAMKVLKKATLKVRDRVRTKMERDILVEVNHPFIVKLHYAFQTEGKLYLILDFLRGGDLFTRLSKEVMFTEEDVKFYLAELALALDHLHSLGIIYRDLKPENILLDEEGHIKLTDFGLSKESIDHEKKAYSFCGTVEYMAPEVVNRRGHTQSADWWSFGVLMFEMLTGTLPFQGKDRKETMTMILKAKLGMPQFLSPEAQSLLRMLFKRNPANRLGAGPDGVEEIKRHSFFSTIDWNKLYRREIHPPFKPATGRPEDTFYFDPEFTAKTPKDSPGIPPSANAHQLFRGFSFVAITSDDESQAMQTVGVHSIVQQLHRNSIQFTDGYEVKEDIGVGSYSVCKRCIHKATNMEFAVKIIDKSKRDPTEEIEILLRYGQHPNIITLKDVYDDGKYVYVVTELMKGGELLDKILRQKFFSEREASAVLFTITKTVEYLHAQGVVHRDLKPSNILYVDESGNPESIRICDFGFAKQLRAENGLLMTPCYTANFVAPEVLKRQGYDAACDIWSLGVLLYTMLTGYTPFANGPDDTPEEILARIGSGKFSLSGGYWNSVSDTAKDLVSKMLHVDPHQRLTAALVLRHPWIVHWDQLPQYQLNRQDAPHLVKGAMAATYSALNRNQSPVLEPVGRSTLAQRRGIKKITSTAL", "assay": "Inhibition of RSK2 (unknown origin) using [gamma-33P]ATP assessed as residual activity at 3 uM"}, "[26]": {"target": "T1, Cyclin-dependent kinase 5/CDK5 activator 1 (Homo sapiens)", "assay": "Inhibition of CDK5/p25 (unknown origin) using [gamma-33P]ATP assessed as residual activity at 3 uM", "type": "protein-complex assay", "how_it_was_run": "as §4"}, "[27]": {"target": "Serine/threonine-protein kinase 24 (Homo sapiens) (UniProt Q9Y6E0)", "assay": "Inhibition of MST3 (unknown origin) using [gamma-33P]ATP assessed as residual activity at 3 uM"}, "[28]": {"target": "Muscle, skeletal receptor tyrosine-protein kinase (Homo sapiens) (UniProt O15146)", "sequence (O15146 whole entry)": "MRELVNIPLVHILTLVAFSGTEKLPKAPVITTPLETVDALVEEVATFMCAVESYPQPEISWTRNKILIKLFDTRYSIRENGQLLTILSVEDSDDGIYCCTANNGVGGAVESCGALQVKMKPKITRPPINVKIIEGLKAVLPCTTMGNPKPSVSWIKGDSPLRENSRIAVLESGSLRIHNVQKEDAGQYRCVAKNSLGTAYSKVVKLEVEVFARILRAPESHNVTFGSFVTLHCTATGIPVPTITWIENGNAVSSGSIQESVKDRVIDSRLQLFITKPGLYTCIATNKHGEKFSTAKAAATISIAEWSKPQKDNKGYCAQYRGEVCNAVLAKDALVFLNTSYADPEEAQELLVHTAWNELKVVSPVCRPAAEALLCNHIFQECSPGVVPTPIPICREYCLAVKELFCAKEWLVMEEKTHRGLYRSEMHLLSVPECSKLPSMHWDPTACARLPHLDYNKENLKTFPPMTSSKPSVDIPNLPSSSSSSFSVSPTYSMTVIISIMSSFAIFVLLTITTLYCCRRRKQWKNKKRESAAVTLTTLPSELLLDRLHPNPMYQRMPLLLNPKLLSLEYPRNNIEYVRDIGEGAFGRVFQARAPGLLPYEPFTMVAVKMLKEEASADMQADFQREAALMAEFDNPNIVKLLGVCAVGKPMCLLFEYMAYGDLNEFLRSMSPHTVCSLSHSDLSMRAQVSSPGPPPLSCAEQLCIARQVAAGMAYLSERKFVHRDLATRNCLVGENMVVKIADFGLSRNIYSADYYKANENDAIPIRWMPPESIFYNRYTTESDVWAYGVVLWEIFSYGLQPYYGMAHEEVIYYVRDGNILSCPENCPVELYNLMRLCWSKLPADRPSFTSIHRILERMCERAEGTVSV", "assay": "Inhibition of MUSK (unknown origin) using [gamma-33P]ATP assessed as residual activity at 3 uM"}, "[29]": {"target": "Tyrosine-protein kinase receptor TYRO3 (Homo sapiens) (UniProt Q06418)", "assay": "Inhibition of TYRO3 (unknown origin) using [gamma-33P]ATP assessed as residual activity at 3 uM"}, "[30]": {"target": "Tyrosine-protein kinase Fgr (Homo sapiens, UniProt P09769)", "assay": "Inhibition of FGR (unknown origin) using [gamma-33P]ATP assessed as residual activity at 3 uM"}, "[31]": {"target": "Fibroblast growth factor receptor 4 (Homo sapiens) (UniProt P22455)", "sequence (P22455 22-802 limits assumed)": "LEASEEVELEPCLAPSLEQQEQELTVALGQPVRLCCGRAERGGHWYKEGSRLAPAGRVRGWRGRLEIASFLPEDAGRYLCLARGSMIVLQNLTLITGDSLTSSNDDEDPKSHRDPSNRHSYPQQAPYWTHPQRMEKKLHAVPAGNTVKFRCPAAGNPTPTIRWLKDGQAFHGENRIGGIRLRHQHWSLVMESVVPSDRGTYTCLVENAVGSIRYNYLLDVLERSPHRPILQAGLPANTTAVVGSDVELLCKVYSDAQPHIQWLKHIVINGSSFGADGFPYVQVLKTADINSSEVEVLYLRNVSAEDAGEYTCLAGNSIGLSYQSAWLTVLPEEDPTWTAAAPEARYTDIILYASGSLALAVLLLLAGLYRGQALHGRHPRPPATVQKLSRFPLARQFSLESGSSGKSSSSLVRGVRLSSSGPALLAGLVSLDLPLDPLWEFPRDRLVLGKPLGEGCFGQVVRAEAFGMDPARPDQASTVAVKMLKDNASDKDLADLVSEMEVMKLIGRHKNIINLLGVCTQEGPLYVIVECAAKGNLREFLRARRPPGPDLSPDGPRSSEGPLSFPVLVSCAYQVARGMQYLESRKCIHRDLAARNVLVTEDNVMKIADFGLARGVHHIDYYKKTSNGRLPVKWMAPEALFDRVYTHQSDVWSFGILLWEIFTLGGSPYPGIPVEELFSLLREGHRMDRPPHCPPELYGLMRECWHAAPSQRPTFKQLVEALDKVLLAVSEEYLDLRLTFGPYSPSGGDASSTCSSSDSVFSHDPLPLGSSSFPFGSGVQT", "assay": "Inhibition of FGFR4 (unknown origin) using [gamma-33P]ATP assessed as residual activity at 3 uM", "how_it_was_run": "as §1"}, "[32]": {"target": "Tyrosine-protein kinase ABL1 (Homo sapiens) (UniProt P00519)", "assay": "Inhibition of ABL1 (unknown origin) using [gamma-33P]ATP assessed as residual activity at 3 uM", "how_it_was_run": "as §4"}}, "data": [{"smiles": "CCc1ccc(-c2ccc3c(c2)-c2[nH]ncc2S(=O)(=O)N3C)cc1", "values": [{"measurement": "Activity", "setting": "[1]", "result": 87, "unit": "%"}, {"measurement": "Activity", "setting": "[2]", "result": 81, "unit": "%"}, {"measurement": "Activity", "setting": "[3]", "result": 96, "unit": "%"}, {"measurement": "Activity", "setting": "[4]", "result": 100, "unit": "%"}, {"measurement": "Activity", "setting": "[5]", "result": 91, "unit": "%"}, {"measurement": "Activity", "setting": "[6]", "result": 93, "unit": "%"}, {"measurement": "Activity", "setting": "[7]", "result": 94, "unit": "%"}, {"measurement": "Activity", "setting": "[8]", "result": 98, "unit": "%"}, {"measurement": "Activity", "setting": "[9]", "result": 94, "unit": "%"}, {"measurement": "Activity", "setting": "[10]", "result": 97, "unit": "%"}, {"measurement": "Activity", "setting": "[11]", "result": 101, "unit": "%"}, {"measurement": "Activity", "setting": "[12]", "result": 94, "unit": "%"}, {"measurement": "Activity", "setting": "[13]", "result": 101, "unit": "%"}, {"measurement": "Activity", "setting": "[14]", "result": 55, "unit": "%"}, {"measurement": "Activity", "setting": "[15]", "result": 94, "unit": "%"}, {"measurement": "Activity", "setting": "[16]", "result": 93, "unit": "%"}, {"measurement": "Activity", "setting": "[17]", "result": 90, "unit": "%"}, {"measurement": "Activity", "setting": "[18]", "result": 90, "unit": "%"}, {"measurement": "Activity", "setting": "[19]", "result": 97, "unit": "%"}, {"measurement": "Activity", "setting": "[20]", "result": 87, "unit": "%"}, {"measurement": "Activity", "setting": "[21]", "result": 80, "unit": "%"}, {"measurement": "Activity", "setting": "[22]", "result": 106, "unit": "%"}, {"measurement": "Activity", "setting": "[23]", "result": 96, "unit": "%"}, {"measurement": "Activity", "setting": "[24]", "result": 97, "unit": "%"}, {"measurement": "Activity", "setting": "[25]", "result": 84, "unit": "%"}, {"measurement": "Activity", "setting": "[26]", "result": 90, "unit": "%"}, {"measurement": "Activity", "setting": "[27]", "result": 73, "unit": "%"}, {"measurement": "Activity", "setting": "[28]", "result": 68, "unit": "%"}, {"measurement": "Activity", "setting": "[29]", "result": 94, "unit": "%"}, {"measurement": "Activity", "setting": "[30]", "result": 47, "unit": "%"}, {"measurement": "Activity", "setting": "[31]", "result": 87, "unit": "%"}, {"measurement": "Activity", "setting": "[32]", "result": 63, "unit": "%"}]}]}
